According to ChEMBL document CHEMBL4190298, “Stereochemistry of a Second Riolozane and Other Diterpenoids from Jatropha dioica” (J Nat Prod, 2017):

What was measured:
[1] = Cytotoxicity against African green monkey Vero cells assessed as reduction in cell viability after 3 days by MTT assay; assay type: cell-based; details: chlorocebus sabaeus
How it was run: (§1)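 Vero cells (ATCC CRL-1586) were grown in advanced DMEM with 2% FBS at 37 °C and 5% CO2 and exposed to compound at 100, 200, 400, 800 or 1600 μM for 3 days. Viability was read by MTT (10 μL of 5 mg/mL stock added). CC50 is the concentration reducing viability by 50% relative to untreated cells, taken as 100%. Triplicate; mean ± SD.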

Human alphaherpesvirus 1 [2] = assay: Antiviral activity against HSV-1 infected in African green monkey Vero cells assessed as inhibition of virus plaque formation after 72 hrs by Giemsa staining based assay; assay type: functional, organism-based; details: Human alphaherpesvirus 1, Vero
How it was run: (§2)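 Vero cells (ATCC CRL-1586) were grown in advanced DMEM with 2% FBS at 37 °C and 5% CO2. Wells of 5×10^5 cells were infected with 100 PFU HSV-1 or HSV-2 for 1 h at 37 °C. The supernatant was then replaced with medium containing 1% DMSO, 0.32% IgG and compound at 80, 160 or 320 μM. After 72 h, cells were MeOH-fixed and Giemsa-stained. Mock and acyclovir controls; triplicate.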

Human alphaherpesvirus 2 [3] = assay: Antiviral activity against HSV-2 infected in African green monkey Vero cells assessed as inhibition of virus plaque formation after 72 hrs by Giemsa staining based assay; assay type: functional, organism-based; details: Human alphaherpesvirus 2, Vero; how it was run: as §2
[4] = Selectivity index, ratio of CC50 for African green monkey Vero cells to IC50 for HSV-1 infected in African green monkey Vero cells; assay type: toxicity; details: HSV-1 infected Vero cells, read-out: Ratio CC50/IC50
[5] = Selectivity index, ratio of CC50 for African green monkey Vero cells to IC50 for HSV-2 infected in African green monkey Vero cells; assay type: toxicity; details: HSV-2 infected Vero cells, read-out: Ratio CC50/IC50
[6] = Cytotoxicity against African green monkey Vero cells; assay type: cell-based; details: chlorocebus sabaeus; how it was run: as §1
Human alphaherpesvirus 1 [7] = assay: Antiviral activity against HSV-1 infected in African green monkey Vero cells assessed as inhibition of virus plaque formation; assay type: functional, organism-based; details: Human alphaherpesvirus 1, Vero; how it was run: as §2
Human alphaherpesvirus 2 [8] = assay: Antiviral activity against HSV-2 infected in African green monkey Vero cells assessed as inhibition of virus plaque formation; assay type: functional, organism-based; details: Human alphaherpesvirus 2, Vero; how it was run: as §2

Row | IC50 (Human alphaherpesvirus 1 [2]) [µM] | IC50 (Human alphaherpesvirus 2 [3]) [µM] | IC50 (Human alphaherpesvirus 1 [7]) [µM] | IC50 (Human alphaherpesvirus 2 [8]) [µM] | SMILES | CC50 at 72 h [1] [µM] | selectivity ratio [4] | selectivity ratio [5] | CC50 [6] [µM]
1 | > 303 | > 303 |  |  | C/C1=C/[C@]23O[C@H]2[C@H](C)C[C@@H]3C(=O)[C@]2(C)C(=O)CC(C)(C)[C@H]2CC1=O | > 1520 |  |  | 
2 | 180 | 172 |  |  | C[C@@H]1CC2=C(C1)[C@@H]([C@@]1(C)C(=O)C[C@H]3[C@@H](C1=O)C3(C)C)[C@@H](C)C2=O | 584 | 3.2 | 3.4 | 
3 |  |  | 210 | 210 | C[C@@H]1CC2=C(C1)[C@@H]([C@@]1(C)C(=O)C[C@H]3[C@@H](C1=O)C3(C)C)[C@H](C)C2=O |  | 5.8 | 5.8 | 1220
4 | 4.75 | 3.11 |  |  | Nc1nc2c(ncn2COCCO)c(=O)[nH]1 [ACYCLOVIR] |  |  |  | 
